Experimental data reported in ChEMBL document CHEMBL2146415, “Antibacterial activities of Groebke-Blackburn-Bienaymé-derived imidazo[1,2-a]pyridin-3-amines” (Bioorg Med Chem, 2012).
Converted amounts (≈) assume the structure as drawn. The source made the active and inactive calls. The calls are words filed in the database; no cut-off is given here.

What was measured:
[1] = biological target: T1, Toll-like receptor 7 (Homo sapiens) (UniProt Q9NYK1); test: Agonist activity at human TLR7 expressed in HEK293 cells co-transfected with NF-kappaB/sAP gene assessed as induction of NF-kappaB activation up to 250 uM by reporter gene assay; type: functional, cell-based
T1 sequence (whole entry): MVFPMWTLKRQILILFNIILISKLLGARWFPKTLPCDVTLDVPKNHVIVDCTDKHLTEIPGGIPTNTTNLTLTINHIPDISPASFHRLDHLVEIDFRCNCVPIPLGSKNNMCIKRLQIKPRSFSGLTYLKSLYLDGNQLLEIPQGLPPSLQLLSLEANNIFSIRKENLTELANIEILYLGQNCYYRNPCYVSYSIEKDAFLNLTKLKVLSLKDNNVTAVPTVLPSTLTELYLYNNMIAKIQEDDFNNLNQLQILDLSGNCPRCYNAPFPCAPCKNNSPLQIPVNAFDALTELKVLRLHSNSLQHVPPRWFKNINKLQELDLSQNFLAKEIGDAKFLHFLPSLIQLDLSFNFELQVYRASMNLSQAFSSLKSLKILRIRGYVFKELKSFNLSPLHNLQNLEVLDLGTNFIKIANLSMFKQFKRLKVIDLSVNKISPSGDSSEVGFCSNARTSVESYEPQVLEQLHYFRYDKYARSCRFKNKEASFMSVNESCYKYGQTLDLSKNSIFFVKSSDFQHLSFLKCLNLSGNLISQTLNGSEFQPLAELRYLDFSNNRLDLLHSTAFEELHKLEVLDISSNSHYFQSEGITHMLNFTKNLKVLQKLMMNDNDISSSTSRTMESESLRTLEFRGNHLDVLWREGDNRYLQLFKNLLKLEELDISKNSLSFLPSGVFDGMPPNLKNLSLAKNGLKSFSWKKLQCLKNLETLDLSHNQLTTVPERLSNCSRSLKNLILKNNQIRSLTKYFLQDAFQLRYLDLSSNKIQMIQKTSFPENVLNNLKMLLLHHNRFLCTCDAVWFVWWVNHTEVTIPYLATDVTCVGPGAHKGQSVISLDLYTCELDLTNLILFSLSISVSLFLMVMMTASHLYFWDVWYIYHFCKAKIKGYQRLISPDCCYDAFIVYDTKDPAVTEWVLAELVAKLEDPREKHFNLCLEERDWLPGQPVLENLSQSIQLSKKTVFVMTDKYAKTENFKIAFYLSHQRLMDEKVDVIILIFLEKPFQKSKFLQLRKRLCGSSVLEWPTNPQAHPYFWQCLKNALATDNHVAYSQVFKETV

Staphylococcus aureus [2] = test: Bacteriostatic activity against wild type Staphylococcus aureus ATCC 13709 at 100 ug/mL by CLSI broth microdilution method; type: functional, organism-based
[3] = biological target: T1, Toll-like receptor 7 (Homo sapiens); test: Antagonist activity at TLR7 expressed in HEK293 cells co-transfected with NF-kappaB/sAP gene assessed as inhibition of gardiquimod-induced NF-kappaB activation up to 250 uM by reporter gene assay; type: functional, cell-based
Staphylococcus aureus [4] = test: Bacteriostatic activity against wild type Staphylococcus aureus ATCC 13709 by CLSI broth microdilution method; type: functional
Procedure, shortened: (§1)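 MIC was determined by CLSI broth microdilution in non-cation-supplemented Mueller-Hinton broth, using OD600 0.5 cultures diluted 10-fold and 2-fold compound dilutions, overnight at 37°C, A600 read-out.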

Staphylococcus aureus [5] = test: Bacteriostatic activity against methicillin resistant Staphylococcus aureus ATCC 33591 by CLSI broth microdilution method; type: functional
Escherichia coli = test: Antibacterial activity against Escherichia coli ATCC 9637 in presence of 6.6 ug/mL polymyxin B […]; type: functional, organism-based
Procedure, shortened: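 Broth microdilution per CLSI. Mid-log cultures in non-cation-supplemented Mueller-Hinton broth were adjusted to OD600 0.5, diluted 10-fold, and added to equal volumes of 2-fold serially diluted compound. Plates were sealed and incubated overnight at 37°C, then read at A600. MIC was the lowest concentration inhibiting growth. Reference antibiotics were run alongside.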

Staphylococcus aureus [6] = test: Bactericidal activity against methicillin resistant Staphylococcus aureus ATCC 33591 by broth microdilution method; type: functional, organism-based
Procedure, shortened: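 MBC by microdilution subculture: 0.5 μL from each well of the parent MIC plate (MRSA ATCC 33591) diluted into 80 μL fresh Mueller-Hinton broth, incubated overnight at 37°C, absorbance read at 600 nm.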

Streptococcus pyogenes = test: Bacteriostatic activity against Streptococcus pyogenes clinical isolate by CLSI broth microdilution method; type: functional; procedure, shortened: as §1
[7] = test system: Staphylococcus epidermidis; test: Bacteriostatic activity against coagulase negative Staphylococcus epidermidis ATCC 35983 by CLSI broth microdilution method; type: functional; procedure, shortened: as §1
[8] = Chemical stability in aqueous solution of the compound assessed as N-dealkylated compound formation after 2 weeks by LC-MS analysis; type: physicochemical; details: buffer, 336 h

Activity [1]	Activity [3]	MIC (Staphylococcus aureus [4]) [µg/mL]	SMILES	Activity (Staphylococcus aureus [2])	further results
inactive	inactive	–	CC(C)(C)Nc1c(Cc2ccccc2)nc2ccccn12	inactive	–
inactive	inactive	–	c1ccc(Cc2nc3ccccn3c2NC2CCCCC2)cc1	inactive	–
inactive	inactive	–	c1ccc(CNc2c(-c3cccc4ccccc34)nc3cnccn23)cc1	inactive	–
–	–	3.91 (≈ 7.49 µM)	CN(C)CCCNc1c2ccccc2c(-c2nc3ccccn3c2NC(C)(C)CC(C)(C)C)c2ccccc12	–	–
inactive	inactive	–	CC(C)(C)Nc1c(-c2cccc3ccccc23)nc2cnccn12	inactive	–
inactive	inactive	7.81 (≈ 19.9 µM)	c1ccc2c(-c3nc4cnccn4c3NC3CCCCC3)c3ccccc3cc2c1	–	–
–	–	–	Cc1cccc(Cl)c1Nc1c(-c2c3ccccc3cc3ccccc23)nc2ccccn12	inactive	–
–	–	15.6 (≈ 35.1 µM)	CC(C)(C)CC(C)(C)Nc1c(-c2cc3cccc4ccc5cccc2c5c43)nc2ccccn12	–	–
–	–	15.6 (≈ 39.8 µM)	c1ccc2c(-c3nc4ncccn4c3NC3CCCCC3)c3ccccc3cc2c1	–	–
inactive	inactive	–	c1ccc(CNc2c(-c3c4ccccc4cc4ccccc34)nc3ccccn23)cc1	inactive	–
–	–	7.81 (≈ 17.1 µM)	CC(C)(C)CC(C)(C)Nc1c(-c2c3ccccc3c(Cl)c3ccccc23)nc2ccccn12	–	–
inactive	inactive	–	c1ccc(CNc2c(-c3c4ccccc4cc4ccccc34)nc3cnccn23)cc1	inactive	–
–	–	–	CC(C)(C)CC(C)(C)Nc1c(-c2ccc(-c3ccccc3)cc2)nc2ccccn12	inactive	–
–	–	15.6 (≈ 31.2 µM)	CC(C)(C)CC(C)(C)Nc1c(-c2c3ccccc3cc3ccccc23)nc2ccc(Br)cn12	–	–
inactive	inactive	–	c1ccc(Cc2nc3cnccn3c2NC2CCCCC2)cc1	inactive	–
–	–	15.6 (≈ 35.2 µM)	c1ccc2c(-c3nc4ccccn4c3NC34CC5CC(CC(C5)C3)C4)c3ccccc3cc2c1	–	–
–	–	–	Nc1c(-c2c3ccccc3cc3ccccc23)nc2ccccn12	inactive	–
–	–	–	COc1ccc(Nc2c(-c3c4ccccc4cc4ccccc34)nc3ccccn23)cc1	inactive	–
–	–	–	CN(C)CCCNc1c2ccccc2c(-c2nc3ccccn3c2NC(C)(C)CC(C)(C)C)c2ccccc12.Cl	–	Stability [8]: Unstable
–	–	–	CN(C)CCCNc1ccc2nc(-c3c4ccccc4cc4ccccc34)c(NC(C)(C)CC(C)(C)C)n2c1.Cl	–	Stability [8]: Unstable
–	–	–	Clc1nccn2c(NC3CCCCC3)c(-c3c4ccccc4cc4ccccc34)nc12	inactive	–

Activity [1]	Activity [3]	MIC (Staphylococcus aureus [4]) [µg/mL]	SMILES	Activity (Staphylococcus aureus [2])	further results
–	–	7.81 (≈ 19.5 µM)	CC(C)(C)Nc1c(-c2c3ccccc3c(Cl)c3ccccc23)nc2ccccn12	–	–
inactive	inactive	15.6 (≈ 44.7 µM)	c1ccc(CNc2c(-c3cccc4ccccc34)nc3ccccn23)cc1	–	–
inactive	inactive	–	c1ccc(CNc2c(-c3ccccc3)nc3cnccn23)cc1	inactive	–
–	–	15.6 (≈ 38.4 µM)	Nc1cccn2c(NC3CCCCC3)c(-c3c4ccccc4cc4ccccc34)nc12	–	–
inactive	inactive	–	c1ccc(-c2nc3cnccn3c2NC2CCCCC2)cc1	inactive	–
inactive	inactive	–	CC(C)(C)Nc1c(-c2c3ccccc3cc3ccccc23)nc2cnccn12	inactive	–
inactive	inactive	–	CC(C)(C)Nc1c(-c2ccccc2)nc2cnccn12	inactive	–
inactive	inactive	–	c1ccc2c(-c3nc4cnccn4c3NC3CCCCC3)cccc2c1	inactive	–
–	–	7.81 (≈ 18.5 µM)	CCCCCCCCNc1c(-c2c3ccccc3cc3ccccc23)nc2ccccn12	–	–
inactive	inactive	–	c1ccc(CNc2c(-c3ccccc3)nc3ccccn23)cc1	inactive	–
–	–	7.81 (≈ 18.5 µM)	CC(C)(C)CC(C)(C)Nc1c(-c2cc3ccccc3c3ccccc23)nc2ccccn12	–	–
–	–	31.2 (≈ 58.5 µM)	CCCCCCCCN(CCCCCCCC)c1c(-c2c3ccccc3cc3ccccc23)nc2ccccn12	–	–
inactive	inactive	–	c1ccc(CNc2c(Cc3ccccc3)nc3cnccn23)cc1	inactive	–
–	–	62.5 (≈ 154 µM)	O=C(Nc1c(-c2c3ccccc3cc3ccccc23)nc2ccccn12)C(F)(F)F	–	–
inactive	inactive	–	CC(C)(C)Nc1c(Cc2ccccc2)nc2cnccn12	inactive	–
–	–	15.6 (≈ 35.2 µM)	CC(C)(C)Nc1c(-c2c3ccccc3cc3ccccc23)nc2ccc(Br)cn12	–	–
–	–	15.6 (≈ 39.5 µM)	C[Si](C)(C)CNc1c(-c2c3ccccc3cc3ccccc23)nc2ccccn12	–	–
–	–	3.91 (≈ 7.49 µM)	CN(C)CCCNc1ccc2nc(-c3c4ccccc4cc4ccccc34)c(NC(C)(C)CC(C)(C)C)n2c1	–	–
inactive	inactive	–	c1ccc(CNc2c(Cc3ccccc3)nc3ccccn23)cc1	inactive	–
inactive	inactive	–	c1ccc(-c2nc3ccccn3c2NC2CCCCC2)cc1	inactive	–

SMILES	Activity [1]	Activity [3]	MIC (Staphylococcus aureus [4]) [µg/mL]	Activity (Staphylococcus aureus [2])	further results
CCCCCNc1c(-c2c3ccccc3cc3ccccc23)nc2ccccn12	–	–	3.91 (≈ 10.3 µM)	–	MIC (Staphylococcus aureus [5]): 7.81 µg/mL (≈ 20.6 µM)
CC(C)(C)Nc1c(-c2c3ccccc3c(NCCCCCCCCN)c3ccccc23)nc2ccccn12	–	–	7.81 (≈ 15.4 µM)	–	MIC (Staphylococcus aureus [5]): 15.6 µg/mL (≈ 30.8 µM)
CCCC(C)Nc1c(-c2c3ccccc3cc3ccccc23)nc2ccccn12 (configuration not stated)	–	–	7.81 (≈ 20.6 µM)	–	MIC (Staphylococcus aureus [5]): 3.91 µg/mL (≈ 10.3 µM)
CC(C)(C)Nc1c(-c2c3ccccc3cc3ccccc23)nc2ccc(NCCCCCCCCN)cn12	–	–	3.91 (≈ 7.7 µM)	–	MIC (Staphylococcus aureus [5]): 7.81 µg/mL (≈ 15.4 µM)
CC(C)(C)Nc1c(-c2c3ccccc3cc3ccccc23)nc2ccccn12	inactive	inactive	3.91 (≈ 10.7 µM)	–	Activity (Escherichia coli): inactive; Activity (Staphylococcus aureus [6]): inactive; MIC (Streptococcus pyogenes): < 10 µg/mL; MIC (Staphylococcus aureus [5]): 3.91 µg/mL (≈ 10.7 µM); MIC [7]: 7.81 µg/mL (≈ 21.4 µM)
c1ccc2c(-c3nc4ccccn4c3NC3CCCCC3)c3ccccc3cc2c1	inactive	inactive	3.91 (≈ 9.99 µM)	–	MIC (Streptococcus pyogenes): < 10 µg/mL; MIC (Staphylococcus aureus [5]): 3.91 µg/mL (≈ 9.99 µM); MIC [7]: 7.81 µg/mL (≈ 19.9 µM)
c1ccc2c(-c3nc4ccccn4c3NC3CCCCC3)cccc2c1	inactive	inactive	7.81 (≈ 22.9 µM)	–	MIC (Staphylococcus aureus [5]): 15.6 µg/mL (≈ 45.7 µM)
CC(C)(C)CC(C)(C)Nc1c(-c2c3ccccc3cc3ccccc23)nc2ccccn12	–	–	3.91 (≈ 9.27 µM)	–	Activity (Staphylococcus aureus [6]): inactive; MIC (Staphylococcus aureus [5]): 3.91 µg/mL (≈ 9.27 µM)
CC(C)Nc1c(-c2c3ccccc3cc3ccccc23)nc2ccccn12	–	–	15.6 (≈ 44.4 µM)	–	MIC (Staphylococcus aureus [5]): 15.6 µg/mL (≈ 44.4 µM)
CC(C)(C)Nc1c(-c2cccc3ccccc23)nc2ccccn12	inactive	inactive	62.5 (≈ 198 µM)	–	MIC (Streptococcus pyogenes): < 10 µg/mL; MIC (Staphylococcus aureus [5]): 31.2 µg/mL (≈ 99.1 µM)
CCCCNc1c(-c2c3ccccc3cc3ccccc23)nc2ccccn12	–	–	3.91 (≈ 10.7 µM)	–	MIC (Staphylococcus aureus [5]): 7.81 µg/mL (≈ 21.4 µM)
